UHRF1 binding: blocks human UHRF1 binding to methylated DNA. Q96T88. UHRF1 binding to methylated oligo, TR-FRET. inhibition, % at 4.4 µM. actives 0.75% (n = 370,000); in the data active = inhibition above about 21%;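 also: UHRF1 SRA domain binding a hemimethylated CpG hairpin DNA probe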
Target sequence (Q96T88 whole entry, looked up, the tested form may be a part): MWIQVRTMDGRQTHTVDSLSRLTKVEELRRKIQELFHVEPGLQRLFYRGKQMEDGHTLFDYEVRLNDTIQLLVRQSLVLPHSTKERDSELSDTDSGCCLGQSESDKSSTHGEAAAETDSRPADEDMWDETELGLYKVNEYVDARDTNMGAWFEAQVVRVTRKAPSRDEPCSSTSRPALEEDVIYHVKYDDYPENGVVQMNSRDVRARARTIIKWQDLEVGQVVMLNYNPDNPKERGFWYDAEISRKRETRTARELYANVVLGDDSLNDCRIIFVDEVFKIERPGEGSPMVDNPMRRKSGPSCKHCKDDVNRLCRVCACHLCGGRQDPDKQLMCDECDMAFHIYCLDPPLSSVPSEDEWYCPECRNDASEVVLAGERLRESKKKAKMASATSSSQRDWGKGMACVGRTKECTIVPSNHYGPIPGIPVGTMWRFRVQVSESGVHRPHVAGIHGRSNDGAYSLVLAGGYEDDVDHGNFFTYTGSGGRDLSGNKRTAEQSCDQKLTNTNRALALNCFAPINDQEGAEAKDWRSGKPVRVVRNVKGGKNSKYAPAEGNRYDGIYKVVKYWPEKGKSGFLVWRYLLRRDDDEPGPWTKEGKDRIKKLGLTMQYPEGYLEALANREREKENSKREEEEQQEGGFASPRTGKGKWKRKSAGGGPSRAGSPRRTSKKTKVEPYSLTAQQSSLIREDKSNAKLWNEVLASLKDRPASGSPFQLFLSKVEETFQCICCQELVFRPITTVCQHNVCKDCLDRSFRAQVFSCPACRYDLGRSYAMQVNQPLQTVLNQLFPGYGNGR
MBD2 DNA inh: inhibitors of human MBD2 binding to methylated oligonucleotide. Q9UBB5. TR-FRET. inhibition, % at 4.4 µM. actives 0.31% (n = 370,000). AID 686964; in the data active = inhibition above about 13%
TDP2 inh: blocks human TDP2 phosphodiesterase activity; O95551; recombinant TDP2, T5PNP hydrolysis, p-nitrophenol absorbance 415 nm; inhibition, % at 12.8 µM; actives 0.34% (n = 370,000);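 active = inhibition above the mean of all tested compounds plus 3 SD, set per campaign, cut at about 25% in these data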
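Material: recombinant human TDP2; quantity: TDP2 enzyme at 120 nM final; medium: Tris-HCl pH 7.5 with MgCl2; compound: single concentration, 12.8 µM nominal, with 1% DMSO; incubation: 2 h enzyme incubation at 37 °C; signal: epi absorbance; measure: percent inhibition; benchmarks: high control without enzyme, low control DMSO plus TDP2; repeats: singlicate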
LEDGF integ inh: blocks HIV-1 LEDGF/p75-dependent DNA integration; TR-FRET IN-LEDGF/p75 DNA integration, Eu/Cy5; actives 0.64% (n = 370,000); inhibition, % at 3.7 µM; AID 743269;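 active = inhibition above the screen-wide mean plus 3 SD, cut at about 13% in these data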;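 also: signal is the Cy5 over europium emission ratio at 671 and 618 nm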
Each line names hits and unclear results; the compound was inactive in the other large screens. Most compounds without a hit are left out; they make up all but 1.6% or so of the library.

CCN1CCN(C(=O)Cn2ncc3c2-c2ccccc2OC3)CC1	none
COc1ccc(C(CC(=O)Nc2ncccc2C)N2Cc3ccccc3C2=O)cc1OC (configuration not stated)	none
CCO/C(C)=N/Oc1cccc(N(C)C)c1	UHRF1 binding 29
O=C(Nc1nc2ccccc2s1)c1cnccn1	none
Cc1ccc(-c2nc3c4ccccc4ccn3c2Cc2cccc(F)c2)cc1	none
Cc1ccc(N2C(=O)CC(Cc3cc(C)cc(C)c3)C2=O)cc1 (configuration not stated)	UHRF1 binding 23.6
Cc1cc(NC(=O)CSc2nc(CC(C)(C)C)nc3c2c(=O)n(C)c(=O)n3C)no1	UHRF1 binding 22
COc1cc(C2C(C#N)=C(N)OC3=C2C(=O)CC(C)(C)C3)cc2c1OCO2 (configuration not stated)	UHRF1 binding 30
CCOC(=O)N1CCN(C(=O)C[C@@H]2C(=O)N(Cc3ccc(OC)cc3)C3=CCN(C(=O)OC(C)(C)C)C[C@]32C(=O)OCC)CC1	none
Cc1oc(CC(C)C)cc1C(=O)NCCCC(=O)O	none
CCS(=O)(=O)NCC(c1cccnc1)N1CCN(c2ccc(OC)cc2)CC1 (configuration not stated)	UHRF1 binding 22
CCn1nc(C)c(NC(=O)Nc2cccc(Cl)c2Cl)c1C	none
NC(=O)c1sc2nc(-c3cccnc3)ccc2c1N	none
Cc1ccc(-c2csc(N(CCCN(C)C)C(=O)c3ccco3)n2)cc1	none
CC(=O)N1CC=CC1(C)C(=O)O (configuration not stated)	UHRF1 binding 31
CN(Cc1ccccc1)S(=O)(=O)c1cccc(C(=O)OCc2ccc(C(F)(F)F)cc2)c1	none
O=S(=O)(c1cc(C(F)(F)F)ccc1Cl)N1CCN(c2ccccn2)CC1	none
O=C(NCc1ccco1)C1Cc2ccccc2CN1S(=O)(=O)c1ccccc1F (configuration not stated)	LEDGF integ inh 14
CCCCOCCCNC(=O)C[C@H]1C(=O)N(CCCOC)C2=CCCCC[C@]21C(=O)OC	none
CN(C)CCCN(C(=O)c1ccco1)c1nc(-c2ccc(Cl)cc2)cs1	UHRF1 binding 81
CN1CCN(S(=O)(=O)c2cc(C(F)(F)F)ccc2Cl)CC1	UHRF1 binding 31
CCOC(=O)[C@]12CCCCC/C=C\1N(Cc1ccc(OC)cc1)C(=O)[C@H]2CC(=O)NCCC(C)C	none
COc1ccc(C2SCC(=O)N2c2ccccc2)cc1 (configuration not stated)	UHRF1 binding 22.4
COc1ccc(CC(=O)Nc2cc(Cl)ccc2C(=O)O)cc1	none
O=C(C1=C(O)C(=O)N(CCOCCO)C1c1cccs1)c1cccs1 (configuration not stated)	UHRF1 binding 56
Cc1cc(NC(=O)c2ccc(NS(=O)(=O)c3ccc(F)cc3)cc2)no1	none
COc1cccc(NC(=O)c2cccc(C)c2[N+](=O)[O-])c1	UHRF1 binding 62
CCCCc1c(-c2ccccc2OC)ncn1CCc1cccc(F)c1	UHRF1 binding 55.8
COC(=O)c1ccc2nc(-c3ccc(OC)c(OC)c3)c(Cc3ccccc3C(F)(F)F)n2c1	UHRF1 binding 24
O=C1c2ccc3c4c(ccc(c24)C(=O)N1c1ccc2ccccc2c1)CC3	none
CCCc1nnc(NC(=O)CCC(=O)NC2CCCC2)s1	UHRF1 binding 22.6
COC(=O)c1ccc(S(=O)(=O)N(Cc2ccccc2)Cc2ccccc2)n1C	UHRF1 binding 62
NC(=O)C[n+]1cccc(CNC(=O)c2ccc(OC(F)F)cc2)c1	UHRF1 binding 77
COCCOC(=O)C1=C(C)NC(C)=C(C(=O)OCCOC)C1/C=C/c1ccccc1OC	none
Cc1ccc(S(=O)(=O)N2CCC(C(=O)Nc3nnc(-c4ccc(F)cc4)s3)CC2)cc1	UHRF1 binding 25
CN1CCCCC(NC(=O)c2ccc(Cl)cc2Cl)C1=O (configuration not stated)	none
CCN1CCCCC(NC(=O)c2ccccc2)C1=O (configuration not stated)	none
O=C(O)c1cc(O)c2c(c1)[C@@H]([C@H]1c3cc(C(=O)O)cc(O)c3C(=O)c3c(O[C@@H]4O[C@H](CO)[C@@H](O)[C@H](O)[C@H]4O)cccc31)c1cccc(OC3O[C@H](CO)[C@@H](O)[C@H](O)[C@H]3O)c1C2=O (some centres not stated)	UHRF1 binding 80, MBD2 DNA inh 38, LEDGF integ inh 74
COc1ccc(NC(=O)COC(=O)CCc2ccc(S(=O)(=O)N3CCOCC3)cc2)cc1Cl	UHRF1 binding 95
C/C(=N/NC(=O)C1CC1(c1ccccc1)c1ccccc1)c1ccco1 (configuration not stated)	UHRF1 binding 28
COc1ccc2nc(NC(=O)CN3C(=O)NC4(CCCCC4)C3=O)sc2c1	none
O=C(C1CCN(S(=O)(=O)c2cnc[nH]2)CC1)N1CCc2ccccc2C1	UHRF1 binding 29.6
COc1ccc(CCNC(=O)CCNC(=O)c2ccc(Cl)cc2)cc1OC	none
C[C@H]1CN([C@@H](C)CO)C(=O)CCCn2nncc2CO[C@@H]1CN(C)Cc1ccccc1	UHRF1 binding 34.5
CCc1cc2c(nc1CC)CCCN2S(=O)(=O)c1ccc(C#N)cc1	none
Cc1ccc(-c2nc3c4ccccc4ccn3c2Cc2ccccc2)cc1	UHRF1 binding 21
CC1CN(Cc2cc(=O)n3ccsc3n2)CC(C)O1 (configuration not stated)	UHRF1 binding 21
Cc1ccc(-c2c3c(nc4sc(C(N)=O)c(N)c24)CCCC3)o1	none
CCSc1oc(-c2ccco2)nc1S(=O)(=O)c1ccc(C)cc1	none
O=C(CCNC(=O)c1ccc(Br)cc1)Nc1cccc(S(=O)(=O)N2CCCCCC2)c1	none
NNC(=O)C1CC1(c1ccccc1)c1ccccc1 (configuration not stated)	UHRF1 binding 23
CCn1c2ccccc2c2cc(C=Nn3c(-c4ccccn4)n[nH]c3=S)ccc21	none
O=C1NC(c2cccc3ccccc23)Nc2ccccc21 (configuration not stated)	none
CCCCN(C(=O)c1ccc(Cl)c([N+](=O)[O-])c1)c1c(N)n(CCC)c(=O)[nH]c1=O	UHRF1 binding 29
CCOc1ccc2nc(/N=C/c3c(C)[nH]n(-c4ccc(C)cc4)c3=O)sc2c1	none
Cc1cc(NC(=O)CCCC(=O)NCc2cccs2)no1	UHRF1 binding 25
CCOC(=O)[C@@]12CN(C(=O)OC(C)(C)C)CC=C1N(Cc1ccc(OC)cc1)C(=O)[C@H]2CC(=O)NCc1ccc(C)o1	none
Cc1[nH]c(=O)[nH]c(=O)c1S(=O)(=O)NCCc1ccc(S(N)(=O)=O)cc1	UHRF1 binding 21.3
Cc1nnsc1NC(=O)OCc1ccc(Cl)cc1Cl	none
O=C1CN(C(=O)NCC(=O)N[C@@H](Cc2ccccc2)C(=O)O)c2ccccc2N1	none
Cc1nc2sc(C(=O)NCc3nccs3)c(N)c2c(C)c1Cl	none
O=c1cc(CN2CCOCC2)c2cc(Cl)c(O)cc2o1	UHRF1 binding 40.2
CCCCS(=O)(=O)N1CCCc2nc(-c3ccccc3)ccc21	none
COC(=O)c1ccccc1NC1=C/C(=N\S(=O)(=O)c2cccs2)c2ccccc2C1=O	none
CCCOc1ccc(C(=O)N/N=C/c2ccc(-c3ccc(S(=O)(=O)Nc4ncccn4)cc3)o2)cc1	UHRF1 binding 70
COc1ccc(CN2CCNC(=O)C2CC(=O)N(C)CC2CCOCC2)cc1C (configuration not stated)	UHRF1 binding 31.0

Assay outcomes (PubChem)
